{
  "source": "ChEMBL document CHEMBL1770131",
  "about": "“Radiosynthesis and preliminary evaluation of 4-[18F]fluoro-N-[4-[6-(isopropylamino)pyrimidin-4-yl]-1,3-thiazol-2-yl]-N-methylbenzamide as a new positron emission tomography ligand for metabotropic glutamate receptor subtype 1” (Bioorg Med Chem Lett, 2011)",
  "conditions_in_all_cases": "1 M, tested as the 18F-labelled form",
  "key": {"[1]": {"biological_target": "Metabotropic glutamate receptor 1 (Rattus norvegicus) (UniProt P23385)", "sequence (P23385 19-1199 limits assumed)": "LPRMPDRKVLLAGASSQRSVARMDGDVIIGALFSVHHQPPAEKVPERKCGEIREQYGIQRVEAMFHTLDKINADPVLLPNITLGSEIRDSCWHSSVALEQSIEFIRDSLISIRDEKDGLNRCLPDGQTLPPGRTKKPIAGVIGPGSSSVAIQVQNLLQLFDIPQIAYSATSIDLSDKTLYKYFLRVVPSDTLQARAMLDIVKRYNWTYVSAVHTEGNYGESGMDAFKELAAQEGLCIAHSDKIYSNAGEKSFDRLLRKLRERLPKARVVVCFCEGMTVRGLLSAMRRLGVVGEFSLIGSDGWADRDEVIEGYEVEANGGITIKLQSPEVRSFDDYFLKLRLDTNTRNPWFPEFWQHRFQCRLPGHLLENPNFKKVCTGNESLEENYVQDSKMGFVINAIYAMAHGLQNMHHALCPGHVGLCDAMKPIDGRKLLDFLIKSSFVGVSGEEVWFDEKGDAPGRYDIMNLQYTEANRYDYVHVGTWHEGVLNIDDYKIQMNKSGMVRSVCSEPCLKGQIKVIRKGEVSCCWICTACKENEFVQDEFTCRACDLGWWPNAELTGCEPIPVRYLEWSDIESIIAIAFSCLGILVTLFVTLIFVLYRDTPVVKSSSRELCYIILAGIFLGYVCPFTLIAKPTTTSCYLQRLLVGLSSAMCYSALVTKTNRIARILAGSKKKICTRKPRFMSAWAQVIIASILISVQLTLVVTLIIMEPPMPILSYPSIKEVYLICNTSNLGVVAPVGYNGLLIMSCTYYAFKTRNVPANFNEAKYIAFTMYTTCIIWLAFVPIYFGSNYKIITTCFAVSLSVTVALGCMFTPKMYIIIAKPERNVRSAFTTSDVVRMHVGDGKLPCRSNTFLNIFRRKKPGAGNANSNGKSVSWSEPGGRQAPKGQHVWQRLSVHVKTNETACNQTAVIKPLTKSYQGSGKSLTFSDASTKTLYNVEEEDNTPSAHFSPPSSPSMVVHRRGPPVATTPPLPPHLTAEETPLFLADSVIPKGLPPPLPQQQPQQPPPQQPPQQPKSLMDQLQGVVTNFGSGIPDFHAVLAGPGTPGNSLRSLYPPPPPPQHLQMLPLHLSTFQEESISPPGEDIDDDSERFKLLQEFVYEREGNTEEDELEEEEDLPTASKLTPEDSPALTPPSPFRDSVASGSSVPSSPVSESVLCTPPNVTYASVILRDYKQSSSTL", "assay": "Binding affinity to mGluR1 in rat hippocampus at 1 MBq/ml after 30 mins by autoradiography", "format": "tissue-based", "method_in_brief": "(§1)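 Rat brain sections pre-incubated 3 × 5 min at room temperature in Tris-HCl (50 mM, pH 7.4, 1.2 mM MgCl2, 2 mM CaCl2). Then incubated 30 min at room temperature in fresh buffer with radioligand (1 MBq/mL; in saline with 5% ethanol and Tween80), with or without 1 µM unlabeled ligand, JNJ16259685 or MPEP. Washed 3 × 5 min in cold buffer, dipped in cold water, air-dried, exposed to imaging plate.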"}, "[2]": {"biological_target": "Metabotropic glutamate receptor 1 (Rattus norvegicus) (UniProt P23385)", "assay": "Binding affinity to mGluR1 in rat cerebral cortex at 1 MBq/ml after 30 mins by autoradiography in presence of 1 uM of mGluR1 antagonist JNJ16259685", "format": "tissue-based", "method_in_brief": "as §1"}, "[3]": {"biological_target": "Metabotropic glutamate receptor 1 (Rattus norvegicus) (UniProt P23385)", "assay": "Binding affinity to mGluR1 in rat cerebral cortex at 1 MBq/ml after 30 mins by autoradiography in presence of 1 uM of mGluR5 antagonist MPEP", "format": "tissue-based", "method_in_brief": "as §1"}, "[4]": {"biological_target": "Metabotropic glutamate receptor 1 (Rattus norvegicus) (UniProt P23385)", "assay": "Binding affinity to mGluR1 in rat thalamus at 1 MBq/ml after 30 mins by autoradiography in presence of 1 uM non-radiolabeled compound", "format": "tissue-based", "method_in_brief": "as §1"}, "[5]": {"biological_target": "Metabotropic glutamate receptor 1 (Rattus norvegicus) (UniProt P23385)", "assay": "Binding affinity to mGluR1 in rat thalamus at 1 MBq/ml after 30 mins by autoradiography in presence of 1 uM of mGluR1 antagonist JNJ16259685", "format": "tissue-based", "method_in_brief": "as §1"}, "[6]": {"biological_target": "Metabotropic glutamate receptor 1 (Rattus norvegicus) (UniProt P23385)", "assay": "Binding affinity to mGluR1 in rat striatum at 1 MBq/ml after 30 mins by autoradiography in presence of 1 uM of mGluR5 antagonist MPEP", "format": "tissue-based", "method_in_brief": "as §1"}, "[7]": {"biological_target": "Metabotropic glutamate receptor 1 (Rattus norvegicus) (UniProt P23385)", "assay": "Binding affinity to mGluR1 in rat pons-medulla at 1 MBq/ml after 30 mins by autoradiography", "method_in_brief": "as §1"}, "[8]": {"biological_target": "Metabotropic glutamate receptor 1 (Rattus norvegicus) (UniProt P23385)", "assay": "Binding affinity to mGluR1 in rat cerebellum at 1 MBq/ml after 30 mins by autoradiography in presence of 1 uM non-radiolabeled compound", "format": "tissue-based", "method_in_brief": "as §1"}, "[9]": {"biological_target": "Metabotropic glutamate receptor 1 (Rattus norvegicus) (UniProt P23385)", "assay": "Binding affinity to mGluR1 in rat thalamus at 1 MBq/ml after 30 mins by autoradiography", "format": "tissue-based", "method_in_brief": "as §1"}, "[10]": {"biological_target": "Metabotropic glutamate receptor 1 (Rattus norvegicus) (UniProt P23385)", "assay": "Binding affinity to mGluR1 in rat hippocampus at 1 MBq/ml after 30 mins by autoradiography in presence of 1 uM of mGluR1 antagonist JNJ16259685", "format": "tissue-based", "method_in_brief": "as §1"}, "[11]": {"biological_target": "Metabotropic glutamate receptor 1 (Rattus norvegicus) (UniProt P23385)", "assay": "Binding affinity to mGluR1 in rat cerebellum at 1 MBq/ml after 30 mins by autoradiography in presence of 1 uM of mGluR1 antagonist JNJ16259685", "format": "tissue-based", "method_in_brief": "as §1"}, "[12]": {"biological_target": "Metabotropic glutamate receptor 1 (Rattus norvegicus) (UniProt P23385)", "assay": "Binding affinity to mGluR1 in rat thalamus at 1 MBq/ml after 30 mins by autoradiography in presence of 1 uM of mGluR5 antagonist MPEP", "format": "tissue-based", "method_in_brief": "as §1"}, "[13]": {"biological_target": "Metabotropic glutamate receptor 1 (Rattus norvegicus) (UniProt P23385)", "assay": "Binding affinity to mGluR1 in rat whole brain at 1 MBq/ml after 30 mins by autoradiography in presence of 1 uM of mGluR1 antagonist JNJ16259685", "method_in_brief": "as §1"}, "[14]": {"biological_target": "Metabotropic glutamate receptor 1 (Rattus norvegicus) (UniProt P23385)", "assay": "Binding affinity to mGluR1 in rat hippocampus at 1 MBq/ml after 30 mins by autoradiography in presence of 1 uM of mGluR5 antagonist MPEP", "format": "tissue-based", "method_in_brief": "as §1"}, "[15]": {"biological_target": "Metabotropic glutamate receptor 1 (Rattus norvegicus) (UniProt P23385)", "assay": "Binding affinity to mGluR1 in rat pons-medulla at 1 MBq/ml after 30 mins by autoradiography in presence of 1 uM of mGluR1 antagonist JNJ16259685", "method_in_brief": "as §1"}, "[16]": {"biological_target": "Metabotropic glutamate receptor 1 (Rattus norvegicus) (UniProt P23385)", "assay": "Binding affinity to mGluR1 in rat hippocampus at 1 MBq/ml after 30 mins by autoradiography in presence of 1 uM non-radiolabeled compound", "format": "tissue-based", "method_in_brief": "as §1"}, "[17]": {"biological_target": "Metabotropic glutamate receptor 1 (Rattus norvegicus) (UniProt P23385)", "assay": "Binding affinity to mGluR1 in rat pons-medulla at 1 MBq/ml after 30 mins by autoradiography in presence of 1 uM of mGluR5 antagonist MPEP", "method_in_brief": "as §1"}, "[18]": {"biological_target": "Metabotropic glutamate receptor 1 (Rattus norvegicus) (UniProt P23385)", "assay": "Binding affinity to mGluR1 in rat cerebral cortex at 1 MBq/ml after 30 mins by autoradiography in presence of 1 uM non-radiolabeled compound", "format": "tissue-based", "method_in_brief": "as §1"}, "[19]": {"biological_target": "Metabotropic glutamate receptor 1 (Rattus norvegicus) (UniProt P23385)", "assay": "Binding affinity to mGluR1 in rat whole brain at 1 MBq/ml after 30 mins by autoradiography in presence of 1 uM non-radiolabeled compound", "method_in_brief": "as §1"}, "[20]": {"biological_target": "Metabotropic glutamate receptor 1 (Rattus norvegicus) (UniProt P23385)", "assay": "Binding affinity to mGluR1 in rat striatum at 1 MBq/ml after 30 mins by autoradiography", "format": "tissue-based", "method_in_brief": "as §1"}, "[21]": {"biological_target": "Metabotropic glutamate receptor 1 (Rattus norvegicus) (UniProt P23385)", "assay": "Binding affinity to mGluR1 in rat cerebral cortex at 1 MBq/ml after 30 mins by autoradiography", "format": "tissue-based", "method_in_brief": "as §1"}, "[22]": {"biological_target": "Metabotropic glutamate receptor 1 (Rattus norvegicus) (UniProt P23385)", "assay": "Binding affinity to mGluR1 in rat cerebellum at 1 MBq/ml after 30 mins by autoradiography in presence of 1 uM of mGluR5 antagonist MPEP", "format": "tissue-based", "method_in_brief": "as §1"}, "[23]": {"biological_target": "Metabotropic glutamate receptor 1 (Rattus norvegicus) (UniProt P23385)", "assay": "Binding affinity to mGluR1 in rat striatum at 1 MBq/ml after 30 mins by autoradiography in presence of 1 uM non-radiolabeled compound", "format": "tissue-based", "method_in_brief": "as §1"}, "[24]": {"biological_target": "Metabotropic glutamate receptor 1 (Rattus norvegicus) (UniProt P23385)", "assay": "Binding affinity to mGluR1 in rat striatum at 1 MBq/ml after 30 mins by autoradiography in presence of 1 uM of mGluR1 antagonist JNJ16259685", "format": "tissue-based", "method_in_brief": "as §1"}, "[25]": {"biological_target": "Metabotropic glutamate receptor 1 (Rattus norvegicus) (UniProt P23385)", "assay": "Binding affinity to mGluR1 in rat pons-medulla at 1 MBq/ml after 30 mins by autoradiography in presence of 1 uM non-radiolabeled compound", "method_in_brief": "as §1"}, "[26]": {"biological_target": "Metabotropic glutamate receptor 1 (Rattus norvegicus) (UniProt P23385)", "assay": "Binding affinity to mGluR1 in rat cerebellum at 1 MBq/ml after 30 mins by autoradiography", "format": "tissue-based", "method_in_brief": "as §1"}},
  "note": "The source made the active and inactive calls. The rule behind the calls is not given here.",
  "data": [
    {"compound": "CC(C)Nc1cc(-c2csc(N(C)C(=O)c3ccc(F)cc3)n2)ncn1", "values": [
      {"measurement": "Activity", "setting": "[1]", "value": 680, "unit": "PSL/mm2"},
      {"measurement": "Activity", "setting": "[2]", "value": "inactive"},
      {"measurement": "Activity", "setting": "[3]", "value": 316, "unit": "PSL/mm2"},
      {"measurement": "Activity", "setting": "[4]", "value": "inactive"},
      {"measurement": "Activity", "setting": "[5]", "value": "inactive"},
      {"measurement": "Activity", "setting": "[6]", "value": 497, "unit": "PSL/mm2"},
      {"measurement": "Activity", "setting": "[7]", "value": 222, "unit": "PSL/mm2"},
      {"measurement": "Activity", "setting": "[8]", "value": "inactive"},
      {"measurement": "Activity", "setting": "[9]", "value": 739, "unit": "PSL/mm2"},
      {"measurement": "Activity", "setting": "[10]", "value": "inactive"},
      {"measurement": "Activity", "setting": "[11]", "value": "inactive"},
      {"measurement": "Activity", "setting": "[12]", "value": 618, "unit": "PSL/mm2"},
      {"measurement": "Activity", "setting": "[13]", "value": 6.7, "unit": "PSL/mm2"},
      {"measurement": "Activity", "setting": "[14]", "value": 602, "unit": "PSL/mm2"},
      {"measurement": "Activity", "setting": "[15]", "value": "inactive"},
      {"measurement": "Activity", "setting": "[16]", "value": "inactive"},
      {"measurement": "Activity", "setting": "[17]", "value": 181, "unit": "PSL/mm2"},
      {"measurement": "Activity", "setting": "[18]", "value": "inactive"},
      {"measurement": "Activity", "setting": "[19]", "value": 6.9, "unit": "PSL/mm2"},
      {"measurement": "Activity", "setting": "[20]", "value": 568, "unit": "PSL/mm2"},
      {"measurement": "Activity", "setting": "[21]", "value": 375, "unit": "PSL/mm2"},
      {"measurement": "Activity", "setting": "[22]", "value": 683, "unit": "PSL/mm2"},
      {"measurement": "Activity", "setting": "[23]", "value": "inactive"},
      {"measurement": "Activity", "setting": "[24]", "value": "inactive"},
      {"measurement": "Activity", "setting": "[25]", "value": "inactive"},
      {"measurement": "Activity", "setting": "[26]", "value": 719, "unit": "PSL/mm2"}
    ]}
  ]
}
